Experimental data of several laboratories.
Each line is one published result; the experiments were not run side by side.
Observed: cell growth or viability

C[C@H]1[C@H](C)CC[C@]2(C)CC[C@]3(C)C(=CC(=O)[C@@H]4[C@@]5(C)CC[C@@H](O)[C@](C)(C(=O)NCc6cn(-c7ccccc7)nn6)[C@@H]5CC[C@]43C)[C@H]12 — IC50 (HDF; MTT; 24 h): 181000 nM
S=C(N/N=C/c1cccc2cc3ccccc3nc12)Nc1ccccc1 — IC50 (SK-BR-3; MTT; 48 h): > 50000 nM
COc1cccc2c1C(=O)c1c(O)c3c(c(O)c1C2=O)C[C@@](O)(C(=O)CO)C[C@@H]3O[C@H]1C[C@H](N)[C@H](O)[C@H](C)O1 — IC50 (CHO-K1; ATP luminescence; 72 h): 340 nM
Cc1[nH]c2ccccc2c1CCNCc1ccc(/C=C/C(=O)NO)cc1 — IC50 (MP41; ATP luminescence; 72 h): 14.3 nM
COc1ccc(NC(=S)N/N=C/c2cccc3cc4ccccc4nc23)cc1 — IC50 (SK-BR-3; MTT; 48 h): > 50000 nM
N#Cc1ccc(-c2cc(CNc3cccc4cccnc34)on2)cc1 — IC50 (HL-60; MTS; 72 h): 16500 nM
COc1ccccc1-n1cc(CNC(=O)[C@@]2(C)[C@H](O)CC[C@@]3(C)[C@H]2CC[C@]2(C)[C@@H]3C(=O)C[C@@H]3[C@@H]4[C@@H](C)[C@H](C)CC[C@]4(C)CC[C@]32C)nn1 — IC50 (HDF; MTT; 24 h): 105000 nM
CC(=O)O[C@@]12CO[C@@H]1C[C@H](O)[C@@]1(C)C(=O)[C@H](O)C3=C(C)[C@@H](OC(=O)[C@H](O)[C@@H](NC(=O)OC(C)(C)C)c4ccccc4)C[C@@](O)([C@@H](OC(=O)c4ccccc4)[C@H]21)C3(C)C — IC50 (SK-BR-3; MTT; 24 h): > 50 µg/mL
COc1cc(C(=O)c2nc(-c3cccc4c3CCN4)c[nH]2)cc(OC)c1OC — IC50 (M14; MTS; 72 h): 43.4 nM
c1ccc(Oc2ccc(Nc3c4c(nc5ccccc35)CCC4)cc2)cc1 — IC50 (RAW264.7; resazurin; 72 h): 40800 nM
CCCNC(=S)N/N=C/c1cccc2cc3ccccc3nc12 — IC50 (SK-BR-3; MTT; 48 h): > 50000 nM
COc1cc(C(=O)c2nc(-c3cccc4cc[nH]c34)c[nH]2)cc(OC)c1OC — IC50 (M14; MTS; 72 h): 27.3 nM
COc1ccc(Nc2ncnc3c2ncn3Cc2ccc(C(=O)NO)cc2)cc1 — IC50 (U-266; MTT; 72 h): 1110 nM
COc1ccc(-c2ccc3c(N4CCOC[C@@H]4C)nc(N4CCOC[C@@H]4C)nc3n2)cc1COC(=O)CCOCCOCCOCCONC(=O)c1ccc(F)c(F)c1Nc1ccc(I)cc1F — IC50 (D54; WST-1; 72 h): 327 nM
O=[N+]([O-])c1ccc(Sc2cccc[n+]2[O-])c2nonc12 — IC50 (MP41; ATP luminescence; 72 h): 2590 nM
C[C@H]1[C@H](C)CC[C@]2(C)CC[C@]3(C)C(=CC(=O)[C@@H]4[C@@]5(C)CC[C@@H](O)[C@](C)(C(=O)NCc6cn(-c7cccc(C(F)(F)F)c7)nn6)[C@@H]5CC[C@]43C)[C@H]12 — IC50 (HDF; MTT; 24 h): 116000 nM
COc1cc(C(=O)c2nc(-c3cccc4[nH]nnc34)c[nH]2)cc(OC)c1OC — IC50 (M14; MTS; 72 h): 53.2 nM
N#Cc1ccc(-c2cc(COc3cc(=O)oc4ccccc34)on2)cc1 — IC50 (HL-60; MTS; 72 h): > 100000 nM
COc1cc(C(=O)c2nc(-c3cccc4[nH]cnc34)c[nH]2)cc(OC)c1OC — IC50 (M14; MTS; 72 h): 15.9 nM
COc1cc([C@@H]2c3cc4c(cc3[C@@H](O[C@@H]3O[C@@H]5CO[C@@H](C)O[C@H]5[C@H](O)[C@H]3O)[C@H]3COC(=O)[C@H]23)OCO4)cc(OC)c1O — IC50 (HL-60; MTS; 72 h): 30 nM
Nc1ccccc1NC(=O)c1ccc(Cn2cnc3c(Nc4ccc(Br)cc4F)ncnc32)cc1 — IC50 (U-266; MTT; 72 h): 460 nM
C[C@H]1[C@H](C)CC[C@]2(C)CC[C@]3(C)C(=CC(=O)[C@@H]4[C@@]5(C)CC[C@@H](O)[C@](C)(C(=O)NCc6cn(-c7ccc(F)cc7)nn6)[C@@H]5CC[C@]43C)[C@H]12 — IC50 (HDF; MTT; 24 h): 108000 nM
CO[C@H]1[C@H](O[C@H]([C@H]2O[C@@H](n3ccc(=O)[nH]c3=O)[C@H](O)[C@@H]2O)[C@H](NCCCNC(=O)[C@@H](NC(=O)[C@@H](NC(=O)N[C@H](C(=O)O)C(C)C)[C@@H]2CCN=C(N)N2)[C@@H](O)C(C)C)C(=O)O)O[C@H](CN)[C@H]1O — IC50 (SK-BR-3; WST-1): > 35000 nM
Cc1noc2c1-c1ccc(-c3cnn(C)c3)cc1C(c1ccc(Cl)cc1)=N[C@H]2CC(N)=O — IC50 (MP41; ATP luminescence; 72 h): 376 nM
COc1cc(C(=O)c2nc(-c3ccc4cc[nH]c4c3)c[nH]2)cc(OC)c1OC — IC50 (M14; MTS; 72 h): 14.3 nM
Nc1ccccc1NC(=O)c1ccc(Cn2cnc3c(Nc4ccc(Cl)cc4)ncnc32)cc1 — IC50 (U-266; MTT; 72 h): 330 nM
C/C(=N/NC(=O)c1cn(-c2ccccc2)nc1-c1ccc(C)cc1)c1c(O)cc(C)oc1=O — IC50 (Vero; MTT; 48 h): 216000 nM
CC(C)C[C@H](NC(=O)[C@H](Cc1ccccc1)NC(=O)c1cnccn1)B(O)O — IC50 (MP41; ATP luminescence; 72 h): 4.34 nM
Fc1ccc(NC(=S)N/N=C/c2cccc3cc4ccccc4nc23)cc1 — IC50 (SK-BR-3; MTT; 48 h): > 50000 nM
COc1nnc2ccc(N3CCC(c4ccc(OCCN5CCN(C)C(=O)[C@H]5C)cc4)CC3)nn12 — IC50 (MP41; ATP luminescence; 72 h): 90.4 nM
Cc1ccc(C(C)C)c(OC2=C(Cl)C(=O)c3ccccc3C2=O)c1 — IC50 (SK-BR-3; MTT; 24 h): > 60 µg/mL
FC(F)(F)c1cc(OCc2cc(-c3ccc(Cl)cc3Cl)no2)c2ccccc2n1 — IC50 (HL-60; MTS; 72 h): > 100000 nM
CCS(=O)(=O)Nc1ccc(Oc2ccc(F)cc2F)c(-c2cn(C)c(=O)c3[nH]ccc23)c1 — IC50 (MP41; ATP luminescence; 72 h): 99.6 nM
COc1cc(C(=O)c2nc(-c3cccc4[nH]ccc34)cs2)cc(OC)c1OC — IC50 (M14; MTS; 72 h): 4.5 nM
COc1ccc(Nc2ncnc3c2ncn3Cc2ccc(C(=O)Nc3ccccc3N)cc2)cc1 — IC50 (U-266; MTT; 72 h): 4210 nM
N/C(=N\O)c1ccc(-c2cc(CNc3cccc4cccnc34)on2)cc1 — IC50 (HL-60; MTS; 72 h): 2800 nM
O=C(NO)c1ccc(Cn2cnc3c(Nc4ccc(F)c(Cl)c4)ncnc32)cc1 — IC50 (U-266; MTT; 72 h): 1460 nM
C[C@H]1[C@H](C)CC[C@]2(C)CC[C@]3(C)C(=CC(=O)[C@@H]4[C@@]5(C)CC[C@@H](O)[C@](C)(C(=O)NCc6cn(-c7ccccc7C(F)(F)F)nn6)[C@@H]5CC[C@]43C)[C@H]12 — IC50 (HDF; MTT; 24 h): 103000 nM
COc1cc(C(=O)c2nc(-c3cccc4[nH]ccc34)c(C)[nH]2)cc(OC)c1OC — IC50 (M14; MTS; 72 h): 17.2 nM
